TRPC4 inh = inhibitors of mouse TRPC4 channel, primary screen, Fluo4 calcium, HEK293 TRPC4beta/mu-opioid cells; B-score at 10 µM; AID 2247, 2010; 0.39% of 300,000 active; DAMGO-evoked Fluo4 calcium flux; active compounds read low; Short transient receptor potential channel 4 (Mus musculus), Q9QUQ5;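 active means B-score over 3 SD under the library average, no early fluorescence shift, positive overall ratio signal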
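Assay system: Stable TRPC4beta/mu-opioid receptor HEK293 cells | Reagent: DAMGO in two steps, submaximal then maximal | Compound dosing: Single concentration per test compound | Signal: Fluo4 Ca2+ flux fluorescence | Evaluation: Per-well B score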
Pemphigus Ab inh = inhibitors of pemphigus antibody binding to DSG3, primary screen, biochemical, bead-based, flow cytometry, scFv-GFP | binding (percent of control), % at 10 µM | AID 588358, 2011 | 0.48% of 310,000 active | DSG3-coupled beads, scFv-anti-DSG3-GFP binding; active compounds read low | Desmoglein-3 (Homo sapiens), P32926;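 active means binding more than 3 SD below its plate's average and above zero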;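 further: hits lower antibody fragment binding to DSG3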
Target sequence (P32926 whole entry, looked up, the tested form may be a part): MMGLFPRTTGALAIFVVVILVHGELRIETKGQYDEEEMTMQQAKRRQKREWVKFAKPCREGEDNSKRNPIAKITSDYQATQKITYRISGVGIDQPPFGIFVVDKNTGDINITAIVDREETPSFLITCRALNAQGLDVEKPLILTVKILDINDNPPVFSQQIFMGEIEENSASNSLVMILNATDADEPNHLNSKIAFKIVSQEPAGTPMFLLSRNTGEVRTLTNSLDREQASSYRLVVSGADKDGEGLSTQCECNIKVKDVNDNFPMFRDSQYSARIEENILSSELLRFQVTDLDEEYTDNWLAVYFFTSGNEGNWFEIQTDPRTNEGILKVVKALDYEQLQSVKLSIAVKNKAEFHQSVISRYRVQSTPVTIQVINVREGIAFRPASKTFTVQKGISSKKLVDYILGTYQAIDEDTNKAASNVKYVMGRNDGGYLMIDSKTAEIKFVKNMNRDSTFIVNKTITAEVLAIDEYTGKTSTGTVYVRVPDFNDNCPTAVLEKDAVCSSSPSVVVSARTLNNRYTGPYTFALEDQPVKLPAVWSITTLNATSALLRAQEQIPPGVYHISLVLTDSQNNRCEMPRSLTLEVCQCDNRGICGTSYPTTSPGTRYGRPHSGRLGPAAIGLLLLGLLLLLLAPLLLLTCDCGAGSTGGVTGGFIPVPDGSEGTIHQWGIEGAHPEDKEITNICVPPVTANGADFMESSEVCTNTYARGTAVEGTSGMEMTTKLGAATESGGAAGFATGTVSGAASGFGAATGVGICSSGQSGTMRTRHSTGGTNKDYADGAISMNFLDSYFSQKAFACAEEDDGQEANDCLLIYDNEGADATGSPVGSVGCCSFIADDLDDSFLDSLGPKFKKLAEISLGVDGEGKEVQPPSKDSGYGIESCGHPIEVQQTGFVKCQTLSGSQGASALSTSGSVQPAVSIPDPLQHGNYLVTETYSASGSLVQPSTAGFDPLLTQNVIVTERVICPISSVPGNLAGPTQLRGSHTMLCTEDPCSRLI
TRPC4 PAM = positive allosteric modulators of TRPC4, primary screen, cell-based, mouse TRPC4beta, HEK293 mu-opioid, Fluo-4 calcium. Short transient receptor potential channel 4 (Mus musculus), Q9QUQ5. DAMGO EC20, Fluo-4 Ca2+ flux; active compounds read high. B-score at 10 µM. 0.42% of 310,000 active. AID 2227, 2009;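 active means B-score of calcium response area above 5 SD of library B-scores, with initial fluorescence ratio within 5 SD of library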;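 further: B-score of integrated fluorescence ratio over time as area under calcium response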
TRPC6 inhibitor = mouse TRPC6 channel inhibitors, primary screen, cell-based, HEK293, membrane potential dye; B-score at 10 µM; 1.1% of 310,000 active; ACh-evoked depolarization; active compounds read low; Short transient receptor potential channel 6 (Mus musculus), Q61143; AID 2553, 2010;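 active means B-score under library mean minus 3 SD, initial fluorescence not abnormally high, positive integrated signal ratio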;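 further: B-score derived from integrated fluorescence ratio over the kinetic read; more negative B-score means stronger inhibition of depolarization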
TRPC4 agonist = activators of mouse TRPC4 channel, primary screen, Fluo4 calcium, HEK293 TRPC4beta/mu-opioid cells. AID 2237, 2010. 0.49% of 310,000 active. Short transient receptor potential channel 4 (Mus musculus), Q9QUQ5. B-score at 10 µM. Fluo4 calcium fluorescence; active compounds read high;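 active means B-score above 5 SD of library B-scores, and initial fluorescence ratio not above library mean plus 5 SD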;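 further: positive B-score marks a calcium rise read as TRPC4 activation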
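Material: TRPC4beta and mu-opioid receptor HEK293 stable cells | Incubation: 45 min room-temperature Fluo4 loading, 110 s read | Detection: Kinetic Fluo4 calcium fluorescence | Measure: Integrated baseline-normalised fluorescence ratio, converted to per-well B score | Benchmarks: Low control buffer alone, high control maximal DAMGO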
TRPC6 activator = mouse TRPC6 channel activators, primary screen, cell-based, HEK293, membrane potential dye; Short transient receptor potential channel 6 (Mus musculus), Q61143; HEK293-TRPC6 membrane potential dye fluorescence; active compounds read high; B-score at 10 µM; 0.13% of 310,000 active;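 active means B-score of the integrated fluorescence ratio above library mean plus 3 SD, and starting fluorescence ratio within library mean plus 5 SD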;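 further: higher score means more depolarization so channel activation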
TRPC4 spec 2 = second selectivity test of TRPC6 inhibitors: effect on mouse TRPC4; HEK293 TRPC4/MOR, membrane potential dye fluorescence; channel activated by saturating DAMGO dose; shares compounds with TRPC6 inhibitor; AID 2776; inhibition, % at 10 µM; 42% of 920 active;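 active means compounds whose fluorescence signal differed from control wells by over 3 SD, either direction, in both duplicate plates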
TRPC4 spec = mouse TRPC4 modulation by TRPC6 hits, confirmation, selectivity assay for TRPC6 inhibitor project, cell-based, HEK293 TRPC4/mu-opioid, membrane potential dye; shares compounds with TRPC6 inhibitor; membrane potential fluorescence; activity change, negative = inhibition, % at 10 µM; 61% of 920 active;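 active means rise or fall in signal beyond 3 SD of buffer-only wells in both replicate plates, either sign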;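 further: integrated kinetic ratio of fluorescence range over baseline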
HEK293 MPD ctr 2-1 = nonspecific membrane potential effects, parental HEK293, confirmation, counter-screen for TRPC6 inhibitor project, cell-based, second counter screen; shares compounds with TRPC6 inhibitor; parental HEK293 membrane potential dye fluorescence; maximal acetylcholine challenge after compound addition; signal change vs control, % at 10 µM; 31% of 920 active; AID 2779, 2010;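 active means membrane potential signal moving either way by over 3 SD of the maximum-effect control, in both duplicate plates, meaning non-specific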
HEK293 MPD ctr-1 = membrane potential modulation in parental HEK293, confirmation, counter-screen for TRPC6 inhibitor project, cell-based; shares compounds with TRPC6 inhibitor; 60% of 920 active; membrane potential signal change, % at 10 µM; AID 2780, 2010; parental HEK293 membrane potential dye fluorescence;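 active means membrane potential signal shifting up or down by more than 3 SD of buffer-only wells, on both duplicate plates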
HEK293 MPD ctr-2 = parental HEK293 membrane potential modulation, confirmation, counter-screen for TRPC6 modulator project, cell-based. shares compounds with TRPC6 inhibitor. membrane potential dye fluorescence. membrane potential signal change, % at 10 µM. 51% of 2,400 active. AID 488924, 2010;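 active means membrane potential signal moves up or down beyond 5 SD from buffer-only wells, on both duplicate plates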
HEK293 MPD ctr 2-2 = second check of TRPC6 modulator effects in parental HEK293 cells; 14% of 2,400 active; inhibition, % at 10 µM; shares compounds with TRPC6 inhibitor; membrane potential dye fluorescence; after compound, maximal acetylcholine stimulation;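 active means membrane potential signal drops by more than 5 SD from the mean control signal, in both duplicate plates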;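 further: plate controls were acetylcholine ECmax control wells for no effect and buffer only wells for full effect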
TRPC4/MOR mod = TRPC4 modulation by TRPC6 hit compounds, confirmation, selectivity assay for TRPC6 modulator project, cell-based, HEK293 TRPC4/mu-opioid, membrane potential dye, mouse | shares compounds with TRPC6 inhibitor | AID 488927, 2010 | membrane potential fluorescence | percent change from control (negative = decrease, positive = increase), % at 10 µM | 69% of 2,400 active;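 active means membrane potential signal moved up or down beyond 5 SD of buffer control wells, in both duplicate plates, actives on both sides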;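 further: plate controls were assay buffer wells for no effect and DAMGO maximal-effect wells for full effect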
TRPC4/MOR inh 2 = second selectivity test of TRPC6 modulators against mouse TRPC4; 55% of 2,400 active; AID 488928; inhibition, % at 10 µM; shares compounds with TRPC6 inhibitor; HEK293 TRPC4/mu-opioid, membrane potential dye fluorescence; stimulated with maximal-effect DAMGO;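 active means drop in membrane potential signal beyond 5 SD of the control wells in both duplicate plates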;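 further: TRPC4 counter screen for TRPC6 hits run under conditions tuned for TRPC6 not TRPC4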
TRPC6 inh conf = mouse TRPC6 channel inhibitors, confirmation, HEK293 cells, membrane potential dye, duplicate | shares compounds with TRPC6 inhibitor | ACh-evoked depolarization | inhibition, % at 10 µM | 43% of 3,300 active | AID 488960, 2010;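 active means fluorescence ratio falls more than 5 SD below the full-stimulation control mean, in both duplicate runs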;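 further: integrated fluorescence ratio of peak minus minimum over baseline after agonist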
TRPC6 act confirm = mouse TRPC6 channel activators, confirmation, HEK293 cells, membrane potential dye, duplicate | shares compounds with TRPC6 inhibitor | HEK293-TRPC6 membrane potential dye fluorescence, FDSS | activation, % at 10 µM | 11% of 2,800 active;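 active means ratio signal rise beyond 5 SD above unstimulated control wells' mean, seen in both duplicate runs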;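 further: plate controls were buffer EC0 wells for no effect and acetylcholine ECmax response for full effect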
Starred values were filed as active, the others as inactive; i = inactive; . = no result given; + = active, no number. Shown are actives, neighbours in structure and some others; about 2.5% of the full set was active somewhere.

SMILES	TRPC4 inh	Pemphigus Ab inh	TRPC4 PAM	TRPC6 inhibitor	TRPC4 agonist	TRPC6 activator	HEK293 MPD ctr-2	HEK293 MPD ctr 2-2	TRPC4/MOR mod	TRPC4/MOR inh 2	TRPC6 inh conf	TRPC6 act confirm	others
CC1CCN(Cc2c(C(=O)N/N=C/c3cc(Br)ccc3O)nnn2-c2nonc2N)CC1	i	102	i	i	i	i	.	.	.	.	.	.
CCOC(=O)c1c(CSc2cccs2)n(C)c2cc(Br)c(O)c(CN(C)C)c12	i	.	i	-6.4*	i	i	i	i	i	72%*	54%*	i
C=CCn1c(NC(=O)c2ccco2)nc2ccccc21	i	100	i	i	i	i	.	.	.	.	.	.
Cc1nc2ccccc2n1Cc1ccccc1	i	104	i	i	i	i	.	.	.	.	.	.
COc1ccc(-n2c(-c3ccc(Br)cc3)c[n+]3c2SC(C)C3)cc1 (configuration not stated)	i	100	i	-5.9*	i	i	-142%*	80%*	-21%*	42%*	48%*	i
CCOC(=O)c1ccc2ncc(C(=O)OCC)c(Nc3ccc(N4CCOCC4)cc3)c2c1	i	112	i	-9.7*	i	i	-186%*	i	-46%*	42%*	i	i
COC(=O)CSc1nc(-c2ccccc2)c2c(c1C#N)CCCC2	i	97	i	i	i	i	.	.	.	.	.	.
CC(=O)OCCc1c2ccccc2c(CCCN(C)C)c2ccccc12	i	118	i	-6.1*	i	i	-87%*	i	-18%*	67%*	48%*	i
Cc1cc(N)c2cc(NC(=O)/C=C/c3ccccc3Cl)ccc2n1	i	112	i	-5.5*	i	i	i	i	i	i	i	i
O=c1c2ccccc2n(CC(O)CN2CCCCC2)c2ccccc12 (configuration not stated)	i	93	i	-5.2*	i	i	-104%*	i	-16%*	49%*	i	i
CO/N=C/c1cccn1-c1nccc(N(C)C)c1C#N	i	99	i	i	i	i	.	.	.	.	.	.
COc1ccccc1CC(=O)NC1CCCCCC1	i	98	i	i	i	i	.	.	.	.	.	.
Cc1cc(Br)ccc1OCC(=O)NNC(=O)c1cnccn1	i	103	i	i	i	i	.	.	.	.	.	.
CSc1nnc(C)c(/C=C/Nc2ccc(Cl)cc2)n1	i	104	i	i	i	14*	214%*	i	36%*	i	i	36%*
Cc1cn2c(N)c(C=C3C=C(Cl)C(=O)C(Cl)=C3)c(=O)nc2s1	i	124	i	i	i	83*	+	198%*	360%*	i	i	430%*
O=C(NCc1cccnc1)/C(=C/c1ccc(Cl)cc1)NC(=O)c1ccccc1	i	98	i	-5.6*	i	i	i	i	i	i	i	i
Cc1ccc(S(=O)(=O)N2CC(=O)N3CCN(CCN)C3C2)cc1 (configuration not stated)	.	103	.	.	.	.	.	.	.	.	.	.
COc1cccc(CN2CCCC(C(=O)N3CCCCC3)C2)c1 (configuration not stated)	i	98	i	i	i	i	.	.	.	.	.	.
CCN(CC)S(=O)(=O)c1ccc(N2CCOCC2)c(NC(=O)C23CC4CC(CC(Cl)(C4)C2)C3)c1	i	108	i	-6.4*	i	i	164%*	i	i	i	38%*	.
O=C(NC(c1ccccc1)c1ccccc1)c1cccc(S(=O)(=O)NCc2ccccc2)c1	i	103	i	i	i	i	.	.	.	.	.	.

Screening results (PubChem)
